Screens deposited in PubChem by The Scripps Research Institute Molecular Screening Center.
Rows were chosen to be rich in hits. Some 1.4% of all compounds tested hit in one or more screens of this group.
MsrA act: bovine MsrA enzyme activators, primary screen, biochemical, absorbance, HTS; purified bovine MsrA, absorbance read-out; hit rate 0.3% among 360,000; AID 602163, 2012; activation, % at 10.6 µM; in the data active = activation above about 7.5%;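 note: 0% = vehicle and 100% = reference activator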
MsrA inh: bovine MsrA enzyme inhibitors, primary screen, biochemical, absorbance, HTS; inhibition, % at 15.5 µM; Methionine sulfoxide reductase A (Bos taurus); AID 651718, 2012; hit rate 0.75% among 360,000; purified bovine MsrA, absorbance read-out; in the data active = inhibition above about 4.5%;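 note: 0% = vehicle wells with enzyme and 100% = reference inhibitor wells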
ARFGAP1 inh: inhibitors of rat ARFGAP1 GAP activity, primary screen, biochemical, fluorescence polarization, GDP tracer; Arfgap1-stimulated ARF1 GTP hydrolysis, GDP FP detection; hit rate 0.26% among 360,000; ADP-ribosylation factor GTPase-activating protein 1 (Rattus norvegicus), Q62848; inhibition, % at 16.5 µM;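 active = inhibition above a per-plate limit, mean inhibition of low control wells plus 3 SD, cut at about 25% in these data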;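 note: 0% = DMSO wells with enzyme and 100% = wells lacking Arfgap1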
Target sequence (Q62848 1-136 limits assumed): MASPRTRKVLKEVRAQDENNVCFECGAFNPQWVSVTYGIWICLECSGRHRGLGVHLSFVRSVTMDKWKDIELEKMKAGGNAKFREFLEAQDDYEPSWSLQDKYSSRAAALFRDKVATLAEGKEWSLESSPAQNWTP
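Assay system: Rat Arfgap1 GAP domain (His6, aa 1-136), purified enzyme | Buffer or medium: HEPES 25 mM pH 7.5, NaCl 150 mM, MgCl2, DTT | Schedule: GTP hydrolysis reaction 2 h at 25 °C | Signal: FP of antibody-bound GDP Alexa 633 tracer, ex 620/em 688 nm | Measure: Percent inhibition of Arfgap1-stimulated GTP hydrolysis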
ASAP1 GAP inh: inhibitors of human ASAP1 ArfGAP activity, primary screen, biochemical, fluorescence polarization; ASAP1-stimulated ARF1 GTP hydrolysis, GDP FP detection; hit rate 0.19% among 360,000; Arf-GAP with SH3 domain, ANK repeat and PH domain-containing protein 1 (Homo sapiens), …; inhibition, % at 16.5 µM; in the data active = inhibition above about 25%;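 note: 0% = vehicle with enzyme and substrate and 100% = no enzyme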
Target sequence (Q9ULH1 325-724 limits assumed): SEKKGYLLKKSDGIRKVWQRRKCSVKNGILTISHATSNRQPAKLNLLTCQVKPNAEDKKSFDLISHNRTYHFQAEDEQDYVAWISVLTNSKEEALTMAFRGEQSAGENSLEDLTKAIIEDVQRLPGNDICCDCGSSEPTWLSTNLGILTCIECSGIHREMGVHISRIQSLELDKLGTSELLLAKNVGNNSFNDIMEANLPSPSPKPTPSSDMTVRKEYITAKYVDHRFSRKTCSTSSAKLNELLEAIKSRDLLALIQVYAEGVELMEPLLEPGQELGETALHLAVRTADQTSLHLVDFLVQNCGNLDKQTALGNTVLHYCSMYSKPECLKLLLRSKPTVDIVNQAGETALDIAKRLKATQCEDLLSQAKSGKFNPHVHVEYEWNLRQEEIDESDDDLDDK
MsrA activ conf: bovine MsrA activators, retest, confirmation, biochemical, absorbance, HTS; purified bovine MsrA, absorbance read-out; hit rate 12% among 1,000; AID 602270, 2012; shares compounds with MsrA act; activation, % at 10.6 µM; in the data active = activation above about 4%;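 note: enzyme coupled to thioredoxin and thioredoxin reductase with NADPH; 0% = vehicle wells and 100% = reference activator wells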
Active calls of the source: *; . = no result shown.

SMILES	MsrA act	MsrA inh	ARFGAP1 inh	ASAP1 GAP inh	MsrA activ conf
O=C(CCN1C(=O)COc2ccccc21)N1CCN(c2ccccn2)CC1	21*	-1	1	-2	-1
COc1ccc(C(=O)N2CCN(S(=O)(=O)c3ccc4c(c3)OCCO4)CC2)cc1OC	1	-1	0	1	.
CC(C)OCCCNC(=O)C(Cc1ccccc1)NS(=O)(=O)c1ccc2c(c1)CCC(=O)N2 (configuration not stated)	-2	1	14	0	.
CSCCC(C(=O)Nc1c(C)cccc1C)N1CCN(C/C=C/c2ccccc2)CC1 (configuration not stated)	-2	-1	4	3	.
Cc1ccc(OCC(=O)N/N=C\c2c(C)[nH]n(-c3ccccc3)c2=O)c([N+](=O)[O-])c1	11*	2	-16	-4	-1
OCCNc1nc(SCc2ccccc2)nc2sc3c(c12)CCC3	14*	0	5	15	-2
COc1ccc(/C=N/Nc2nnc(C)n2N)cc1OC	9.0*	1	4	14	-1
COC(=O)CNC(=O)COC(=O)/C=C/c1ccc2ccccc2n1	8.7*	2	1	-2	-3
CCCC[C@@H]1CCCO[C@@](C(=O)NCc2ccccn2)(C(F)(F)F)C1	-13	-1	12	12	.
Cc1nnc(N/N=C/c2ccc(Br)cc2)n1N	34*	0	6	-4	-2
C#CCOCCOCCOCCNc1nc(N2CCN(C(=O)[C@H]([C@@H](C)CC)n3cc(CCCN=C(N)N)nn3)CC2)nc(N2CCN(C(=O)[C@H]([C@@H](C)CC)n3cc(CCC(=O)O)nn3)CC2)n1	7.9*	0	-6	-1	-1
O=C(/C=C/c1ccccc1)C1=C(O)C(=O)N(CCO)C1c1ccccc1[N+](=O)[O-] (configuration not stated)	-2	2	3	-24	.
CCCNS(=O)(=O)c1ccc(OCC(=O)NCc2ccco2)cc1	16*	0	-2	-9	1
COC(=O)c1cc(OC(=O)CCc2ccc(OC)c(OC)c2)cc(C(=O)OC)c1	-3	-1	2	6	.
CCc1ccc(C(O)(C(C)C)C(CN2CCOCC2)c2ccccc2)cc1 (configuration not stated)	8.1*	1	-2	-8	1
S=c1[nH]nc(-c2ccncc2)n1Cc1ccccc1	8.5*	1	-9	13	1
CC1CCN(CCCNC(=O)c2coc3nc4ccccc4nc23)CC1	9.0*	1	-2	0	-2
CCOc1ccc(C(C(=O)NC(C)(C)C)N(CCOC)C(=O)CCC(=O)Nc2ccccn2)cc1 (configuration not stated)	-1	0	-1	19	.
CS(=O)(=O)c1ccc(N)c(SSc2cc(S(C)(=O)=O)ccc2N)c1	14*	1	3	11	9.8*
BrC(=C\c1ccccc1)/C=N/Nc1ccc2nncn2n1	-5	4.5*	4	0	.
COCCCn1c(=O)c2ccccc2n2c(=S)[nH]nc12	9.8*	-1	6	3	5.4*
COc1ccc2[nH]cc(CCNC(=O)CCC3CCCCC3)c2c1	-2	2	6	-8	.
O=C(CSc1nnc(Cc2ccccc2)o1)NCCN1C(=O)CSC1=O	19*	-1	5	-3	-1
Cc1c(NC(=O)C(C)N2C(=O)C3CCCCC3C2=O)c(=O)n(-c2ccccc2)n1C (configuration not stated)	10*	0	-13	-28	-2
C[C@H]1CN[C@H](CCO)/C1=C\c1ccccc1	2	-2	-4	-7	.
SMILES	MsrA act	MsrA inh	ARFGAP1 inh	ASAP1 GAP inh	MsrA activ conf
CSc1cccc(NC(=O)OC2CCCCCCCCCCC2)c1	-1	0	0	2	.
C[C@H](CO)N1C[C@H](C)[C@H](CN(C)C(=O)c2ccccc2)OCc2ccccc2-c2c(n(C)c3ccccc23)C1=O	-2	-1	4	1	.
C=C(C)C1Cc2c(C)nn(-c3cccc4ccccc34)c2C1 (configuration not stated)	8.0*	-1	-7	-2	-2
CCN(CC)C(=O)Cn1ncc2c1-c1ccccc1OC2	-11	2	16	-5	.
CC1CCc2c(sc(NC(=O)c3cccs3)c2C(=O)O)C1 (configuration not stated)	-1	1	8	5	.
CN(Cc1ccccc1)C(=O)c1csc([C@@H]2C[C@H](O)[C@@H](CO)O2)n1	9.3*	0	-3	-9	-1
Cc1ccnc(NC(=O)c2cccc([N+](=O)[O-])c2C)c1	-3	1	-1	13	.
CC(C)N(C#N)c1nc(N2CCOCC2)nc(N2CCOCC2)n1	17*	0	-4	-8	-4
Cc1ccc(-c2ccc(/C=N/NC(=O)CN3CCCC3)o2)cc1Cl	8.8*	2	16	-3	1
O=C(NC(=S)Nc1cccc([N+](=O)[O-])c1)c1ccco1	4	0	0	2	.
CCN1C(=O)N(C)[C@@H](c2ccccc2)C(C(=O)OC)=C1C	9.3*	0	-4	0	-4
CCC(Oc1ccccc1OC)C(=O)Nc1ccc2c(c1)OCCO2 (configuration not stated)	16*	1	-10	3	0
CC1CCCN(c2nc3nonc3nc2N2CCCC(C)C2)C1 (configuration not stated)	1	4.6*	1	10	.
Cc1ccc(/C=N/Nc2nncn2N)cc1	8.5*	0	3	15	-1
COc1ccc(Cn2ccnc2SCC(=O)Nc2ccc(F)cc2F)cc1	3	0	-4	-9	.
CCN1CCN(C2=C(NS(=O)(=O)c3ccc(NC(C)=O)cc3)C(=O)c3ccccc3C2=O)CC1	8.9*	2	11	11	1
O=c1cc(CSc2ccccc2)[nH]c(=S)[nH]1	11*	1	-8	-7	4
O=C1C=C(NCc2ccccc2)c2ccccc2C1=O	9.4*	2	-5	6	8.9*
CN(C)C1CN(Cc2cn(Cc3cccc(C(F)(F)F)c3)nn2)S(=O)(=O)C1 (configuration not stated)	2	-1	-10	-12	.
C=CCNc1cccc2c1S(=O)(=O)N[C@@H](Cc1ccccc1)CO2	.	1	-6	-8	.
O=C(Nc1cccc(NC(=O)c2cccc(F)c2)n1)c1cccc(F)c1	0	0	-1	1	.
Cc1cccc(N2CCN(S(=O)(=O)c3ccc(-c4coc(C)n4)cc3)CC2C)c1 (configuration not stated)	7.7*	0	7	3	-1
CCN(CC(=O)Nc1ccccc1OC)C(=O)c1cc(S(=O)(=O)N2CCCCCC2)ccc1OC	-1	0	14	17	.
